The source made the active and inactive calls. The calls are words filed in the database; no cut-off is given here.

Series [1] concerns Plasmodium falciparum. The series is described as follows: Antimalarial activity against Plasmodium falciparum 3D7 infected in human erythrocytes assessed as reduction in [3H]hypoxanthine incorporation pretreated for 24 hrs followed by [3H]hypoxanthine addition and measured after 48 hrs by scintillation counting method.
Series [2] relates to Plasmodium falciparum. The series is described as follows: Antimalarial activity against synchronized ring stage of Plasmodium falciparum 3D7 infected in human erythrocytes assessed as inhibition of parasite growth at 10 uM incubated for 0 to 48 hrs by Giemsa staining-based microscopic analysis. Format: functional. A digest of the protocol:
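3D7 was sorbitol-synchronized to ring stage at 1% parasitemia, cultured in human O+ erythrocytes (5% hematocrit, RPMI 1640/albumax, 37 °C, low-O2 gas), and exposed for 48 h, with DMSO as control. Giemsa smears at 0, 12, 24, 36 and 48 h gave parasitemia and stage morphology. Mean ± SD of three independent experiments.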

The test system of series [3] is Plasmodium falciparum. The series is described as follows: Antimalarial activity against ring stage of Plasmodium falciparum 3D7 infected in human erythrocytes assessed as parasite survival level at 10 uM measured immediately at 0 hrs by Giemsa staining-based microscopic analysis (reference value: 96.4 +/- 5.09%). The class given is functional. The note with it: 3D7, 0 h.

Series [4] has as its system Plasmodium falciparum. The series is described as follows: Antimalarial activity against trophozoite stage of Plasmodium falciparum 3D7 infected in human erythrocytes assessed as parasite survival level at 10 uM measured immediately at 0 hrs by Giemsa staining-based microscopic analysis (reference value: 3.55 +/- 5.02%). Format: functional. The conditions noted are these: 3D7, 0 h.

Series [5] deals with Plasmodium falciparum. In words: Antimalarial activity against schizont stage of Plasmodium falciparum 3D7 infected in human erythrocytes assessed as parasite survival level at 10 uM measured immediately at 0 hrs by Giemsa staining-based microscopic analysis (reference value: 0%). The class given is functional. The note with it: 3D7, 0 h.
Series [6] has as its system Plasmodium falciparum. The series is described as follows: Antimalarial activity against ring stage of Plasmodium falciparum 3D7 infected in human erythrocytes assessed as parasite survival level at 10 uM incubated for 48 hrs by Giemsa staining-based microscopic analysis (reference value: 51.3 +/- 1.83%). Format: functional. The note with it: 3D7, 48 h.
The subject of series [7] is Plasmodium falciparum. The series is described as follows: Antimalarial activity against trophozoite stage of Plasmodium falciparum 3D7 infected in human erythrocytes assessed as parasite survival level at 10 uM incubated for 48 hrs by Giemsa staining-based microscopic analysis (reference value: 43.65 +/- 5.16%). The class given is functional. The conditions noted are these: 3D7, 48 h.

Series [8] relates to Plasmodium falciparum. The series is described as follows: Antimalarial activity against schizont stage of Plasmodium falciparum 3D7 infected in human erythrocytes assessed as parasite survival level at 10 uM incubated for 48 hrs by Giemsa staining-based microscopic analysis (reference value: 5 +/- 7.07%). The class given is functional. The conditions noted are these: 3D7, 48 h.

Series [9] deals with Plasmodium falciparum. The series is described as follows: Antimalarial activity against synchronized ring stage of Plasmodium falciparum 3D7 infected in human erythrocytes assessed as inhibition of parasite growth incubated for 48 hrs by Giemsa staining-based microscopic analysis. The note with it: 3D7, 48 h. Format: functional, organism-based. A digest of the protocol: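 Sorbitol-synchronized ring-stage 3D7 in human O+ erythrocytes was exposed to four concentrations (1, 5, 10 and 20) for 48 h. Parasitemia was counted on Giemsa smears and IC50 taken from the dose-response curve. Mean ± SD of three independent experiments.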

For series [10], the system named is Plasmodium falciparum. In words: Antimalarial activity against chloroquine resistant Plasmodium falciparum RKL9 infected in human erythrocytes assessed as reduction in parasitemia incubated for 0 to 48 hrs by Giemsa staining-based microscopic analysis. Format: functional, organism-based. A digest of the protocol: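 Sorbitol-synchronized ring-stage culture at 1% parasitemia, 5% hematocrit in human O+ erythrocytes (RPMI 1640, 0.5% albumax, hypoxanthine, gentamicin; 37 °C, 5% CO2/5% O2/90% N2). Compounds at […] for 48 h. Parasitemia counted on Giemsa-stained smears at 0 and 48 h. DMSO control. Mean of three independent experiments ±SD.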

Series [11] can be described thus: Stability of the compound in 0.01 N HCL at pH 2.0 assessed as compound remaining at 1 mg/ml incubated for 0 to 24 hrs by HPLC analysis relative to control. The class given is physicochemical. A digest of the protocol:
(§1)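 Compound stock in acetonitrile was added to 1.0 mL of fresh 0.01 N HCl (pH 2.0) or phosphate buffer (pH 7.4), held at 37 °C, and the amount remaining was measured by HPLC at intervals from 0 to 24 h.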

Series [12] can be described thus: Stability of the compound in phosphate buffer at pH 7.4 assessed as compound remaining at 1 mg/ml incubated for 0 to 24 hrs by HPLC analysis relative to control. Format: physicochemical. A digest of the protocol: as §1
Series [13] concerns Plasmodium falciparum. The series is described as follows: Antimalarial activity against Plasmodium falciparum 3D7 ring stage synchronized forms infected in human erythrocytes assessed as inhibition of parasite proliferation at 5 uM incubated for 48 hrs by Giemsa-staining method. The class given is functional. The note with it: 3D7, 48 h. A digest of the protocol:
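P. falciparum 3D7 grown in human O+ erythrocytes at 5% hematocrit in RPMI 1640 with NaHCO3, albumax, gentamicin and hypoxanthine, at 37 °C under 90% N2/5% CO2/5% O2. Single-concentration screen read as % inhibition of parasite proliferation. Mean of three experiments, each in triplicate.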

One may read the IC50 as the concentration that inhibits the measured activity by half. As for `CC(C)=C[C@H]1C[C@@](C)(/C=C/c2[nH]c3ccccc3c2CCN(C)C)n2c1c(CCN(C)C)c1ccccc12`, the IC50 in the series with Plasmodium falciparum [1] is 150 to 1420 nM.

Usually inhibition stands for how much of the control response was suppressed. Turning to `C/N=C(\c1[nH]c2ccccc2c1CCNC(=O)OC)c1c(F)cccc1F`, in the series with Plasmodium falciparum [2], the “growth inhibition (GI)” value is “Active”. For the same compound, the survival at 10 µM with Plasmodium falciparum [3] is 93%; in the series on Plasmodium falciparum [4] it was 3%; in the series with Plasmodium falciparum [5], 2.82%; in the series on Plasmodium falciparum [6] it was 61.2%; in the series with Plasmodium falciparum [7], 27.5%; in the series with Plasmodium falciparum [8], 11.2%. The IC50 in the series with Plasmodium falciparum [9] worked out at 730 nM. In addition, the inhibition result in the series on Plasmodium falciparum [10] was “Dose dependent effect”. The remaining at 1 mg/ml came out at 90% in series [11] (0.01 N HCl, read-out: Stability) and 95% in series [12] (phosphate buffer, read-out: Stability).

`CNCCc1c(/C=C/[C@@]2(C)C[C@H](C=C(C)C)c3c(CCNC)c4ccccc4n32)[nH]c2ccccc12`: the IC50 in the series with Plasmodium falciparum [1] was in the range of 150 to 1420 nM.

For `CC(C)=C[C@H]1C[C@](C)(/C=C/c2[nH]c3ccccc3c2CCN(C)C)n2c1c(CCN(C)C)c1ccccc12`, in the series on Plasmodium falciparum [1], the IC50 was 150 to 1420 nM.

Turning to `C/N=C(/c1ccc(OC)cc1F)c1[nH]c2ccccc2c1CCNC(=O)OC`, the inhibition at 5 µM in the series on Plasmodium falciparum [13] turned out to be 47%.

For the compound `C/N=C(/c1ccccc1)c1[nH]c2ccccc2c1CCNC(=O)OC`, in the series with Plasmodium falciparum [2], the “growth inhibition (GI)” value was “Active”. Moreover, the survival at 10 µM in the series with Plasmodium falciparum [3] worked out at 95.8%; in the series on Plasmodium falciparum [4] it was 4.15%; in the series on Plasmodium falciparum [5] it was 0%; with Plasmodium falciparum [6], 17.5%; in the series on Plasmodium falciparum [7] it was 77.5%; in the series with Plasmodium falciparum [8] it was 5%. Moreover, the IC50 in the series with Plasmodium falciparum [9] worked out at 890 nM. In addition, the inhibition entry with Plasmodium falciparum [10] is “Dose dependent effect”. Moreover, the Stability result in [11] (buffer) and in [12] (buffer) was “Unstable” throughout.

As to `C/N=C(\c1cc(Br)cs1)c1[nH]c2ccccc2c1CCNC(=O)OC`, the inhibition at 10 µM in the series on Plasmodium falciparum [2] stood at 15%.

Take `COC(=O)NCCc1c(C(=O)c2ccc(Cl)cc2)[nH]c2ccccc12`: the inhibition at 5 µM in the series on Plasmodium falciparum [13] turned out to be 9%.

With `C/N=C(/c1ccc(Cl)cc1)c1[nH]c2ccccc2c1CCNC(=O)OC`, the inhibition at 5 µM with Plasmodium falciparum [13] came out at 32%.

The record behind these values is ChEMBL document CHEMBL4390651, “Indole based antimalarial compounds targeting the melatonin pathway: Their design, synthesis and biological evaluation” (Eur J Med Chem, 2019).
